Bioassay records (PubChem BioAssay)
Shown are actives, neighbours in structure and some others; about 5.8% of the full set was active somewhere.
GASC1 inh – KDM4C (human) demethylase inhibition | Q9H3R0 | GST-KDM4C 2-372, H3K9me3 peptide, LANCE TR-FRET | inhibition, % at 12.5 µM | hit rate 0.15% among 96,000;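 active = mean replicate inhibition above about 25%, with at least 55% of replicates also reaching it, limit read from the data, passing the limit was not always enough; inconclusive = only one of those two conditions met; inactive = neither condition met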
Target sequence (Q9H3R0 2-372 limits assumed): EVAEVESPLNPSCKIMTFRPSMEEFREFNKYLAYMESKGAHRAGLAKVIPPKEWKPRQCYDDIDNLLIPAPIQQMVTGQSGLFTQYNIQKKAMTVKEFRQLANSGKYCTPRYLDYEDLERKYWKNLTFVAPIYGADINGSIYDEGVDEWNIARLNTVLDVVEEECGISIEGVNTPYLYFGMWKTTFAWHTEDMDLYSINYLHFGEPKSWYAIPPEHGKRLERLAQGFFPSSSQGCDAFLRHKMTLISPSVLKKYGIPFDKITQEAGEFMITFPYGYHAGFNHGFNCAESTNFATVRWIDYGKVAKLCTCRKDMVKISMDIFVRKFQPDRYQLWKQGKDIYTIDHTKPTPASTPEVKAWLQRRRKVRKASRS
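Material: GST-tagged GASC-1 (JMJD2C) catalytic fragment, aa 2-372. Input: enzyme final amount 10 nM. Medium: HEPES buffer, pH 7.5, plus ascorbate. Reagent: H3K9me3 peptide substrate, Fe(II), 2-oxoglutarate. Doses: single dose. Times: reaction 30 min RT, detection step 1 h RT. Measured by: LANCE TR-FRET. Evaluation: Fall in 671/618 emission ratio as inhibition.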
T cruzi growth-1 – T. cruzi proliferation inhibition. AID 624255. inhibition, % at 8.34 µM. hit rate 5.9% among 77,000. T. cruzi beta-gal in NIH3T3, GalScreen luminescence, 90 h;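 active = mean inhibition above about 93%, with at least 55% of replicates each passing it, limit read from the data, passing the limit was not always enough; inconclusive = only one of those two conditions holds; inactive = neither condition holds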
IDH1 mut inh – blocks human IDH1 R132H reductase activity; O75874; diaphorase/resazurin fluorescence, 60 min; inhibition, % at 10 µM; hit rate 0.18% among 70,000; AID 624101; in the data active = inhibition above about 34%; inconclusive = no clear call, values can overlap the other calls; inactive = below about 11%
Pf Dd2 inh – blocks growth of Plasmodium falciparum Dd2 parasites. P. falciparum Dd2 growth, SYBR Green, 72 h; active compounds read low. activity change, % at 10 µM. hit rate 2.3% among 94,000; in the data active = activity change below about -80%; inconclusive = no clear call, values can overlap the other calls
T cruzi growth-2 – blocks T. cruzi growth in NIH3T3 host cells | shares compounds with T cruzi growth-1 | T. cruzi beta-gal in NIH3T3, GalScreen luminescence, 90 h | inhibition, % at 8.35 µM | hit rate 72% among 5,600;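 active = mean replicate inhibition above about 95% and at least 55% of replicates individually reaching it, limit read from the data; inconclusive = only one of the two criteria is met; inactive = neither criterion is met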
T cruzi growth-3 – blocks T. cruzi growth in NIH3T3 host cells; shares compounds with T cruzi growth-1; T. cruzi beta-gal in NIH3T3, GalScreen luminescence, 90 h; inhibition, % at 2.09 µM; hit rate 21% among 5,600;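 active = mean inhibition above about 95%, with at least 55% of replicates also reaching it, limit read from the data; inconclusive = meets just one of the two conditions; inactive = meets neither condition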
3T3 cytotox – NIH/3T3 (mouse) viability loss; cytotoxicity (signal decrease), % at 8.35 µM; shares compounds with T cruzi growth-1; NIH/3T3 viability, CellTiter-Glo ATP luminescence, 90 h; hit rate 14% among 5,600;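 active = mean signal decrease across replicates above about 35% based on untreated-well scatter, with enough replicates individually passing, limit read from the data; inconclusive = no rule stated though some were filed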
NIH3T3 tox 2 – cytotoxicity in mouse NIH/3T3 fibroblasts; inhibition, % at 24.9 µM; hit rate 56% among 5,600; AID 651744; NIH/3T3 viability, CellTiter-Glo ATP luminescence, 90 h; shares compounds with T cruzi growth-1;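 active = mean loss of cell viability signal at or above a set limit, and enough replicates individually reaching it; inconclusive = meets only the mean limit or only the replicate share; inactive = meets neither condition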
Of the large screens only hits and unclear results are named; the others gave an inactive call (follow-up assays come after a bar, where shown).

CC(C)CC#Cc1ccc2c(c1)O[C@@H](CN(C)C(=O)Nc1ccccc1F)[C@H](C)CN([C@H](C)CO)S2(=O)=O	T cruzi growth-1 115 | T cruzi growth-2 109 | T cruzi growth-3 inactive | 3T3 cytotox inactive | NIH3T3 tox 2 78
Cc1ccc(C)c(C(Nc2ccccn2)c2cc(Cl)c3cccnc3c2O)c1 (stereo unspecified)	none (no result: GASC1 inh, T cruzi growth-1, Pf Dd2 inh)
O=C(c1cccc(F)c1)N1CCCCN2[C@H](CO)[C@H](c3ccc(-c4ccncc4)cc3)[C@@H]2C1	T cruzi growth-1 110 (no result: IDH1 mut inh) | T cruzi growth-2 113 | T cruzi growth-3 inactive | 3T3 cytotox inactive | NIH3T3 tox 2 inactive
C[C@H]1CN([C@@H](C)CO)S(=O)(=O)c2ccc(/C=C/c3ccccc3)cc2O[C@@H]1CN(C)C(=O)Nc1cccc(F)c1	T cruzi growth-1 125.3 | T cruzi growth-2 95.1 | T cruzi growth-3 100.3 | 3T3 cytotox inconclusive | NIH3T3 tox 2 47.1
O=C(C1CCCC1)N1CCCCN2[C@H](C1)[C@H](c1ccc(-c3cccc(F)c3)cc1)[C@@H]2CO	none (no result: GASC1 inh, IDH1 mut inh)
COc1ccc(N(C(C)C(=O)Nc2cc(Cl)ccc2C)S(C)(=O)=O)cc1 (stereo unspecified)	none (no result: GASC1 inh, T cruzi growth-1, Pf Dd2 inh)
C[C@H]1CN([C@@H](C)CO)S(=O)(=O)c2ccc(C3=CCCCC3)cc2O[C@@H]1CN(C)C(=O)C1CCCCC1	T cruzi growth-1 120.8 (no result: IDH1 mut inh) | T cruzi growth-2 103.0 | T cruzi growth-3 98.8 | 3T3 cytotox inactive | NIH3T3 tox 2 105.0
CC(C)CC#Cc1ccc2c(c1)O[C@@H](CN(C)C(=O)c1ccccc1)[C@H](C)CN([C@@H](C)CO)S2(=O)=O	T cruzi growth-1 116 | T cruzi growth-2 110 | T cruzi growth-3 inactive | 3T3 cytotox 39 | NIH3T3 tox 2 108
CCNC(=O)c1c(NC(=O)C(C)Oc2ccccc2F)sc2c1CCCC2 (stereo unspecified)	none (no result: GASC1 inh, T cruzi growth-1, Pf Dd2 inh)
Cc1cc(I)ccc1NC(=O)CN(c1cc(Cl)ccc1C)S(C)(=O)=O	none (no result: GASC1 inh, T cruzi growth-1, Pf Dd2 inh)
O=C(N/N=C/c1ccc(OCc2ccccc2)cc1O)c1ccccc1O	none (no result: GASC1 inh, T cruzi growth-1, Pf Dd2 inh)
COc1cc(OC)cc(-c2nnc(SCC(=O)Nc3ccc(I)cc3)o2)c1	none (no result: GASC1 inh, T cruzi growth-1, Pf Dd2 inh)
CN1C(=O)c2cc(NC(=O)c3ccc(C(F)(F)F)cc3)ccc2OC[C@@H]2O[C@H](CC(=O)NC3Cc4ccccc4C3)CC[C@H]21	T cruzi growth-1 104.9 (no result: IDH1 mut inh) | T cruzi growth-2 113.4 | T cruzi growth-3 inactive | 3T3 cytotox inactive | NIH3T3 tox 2 inconclusive
CC(=O)Nc1ccc(C(=O)CSc2nnc(-c3cccc(Br)c3)o2)cc1	none (no result: GASC1 inh, T cruzi growth-1, Pf Dd2 inh)
COC(=O)c1ccccc1NC(=O)C1=C(C)NC(=S)NC1c1cc(Cl)cc(OC)c1OC(C)C (stereo unspecified)	none (no result: GASC1 inh, T cruzi growth-1, Pf Dd2 inh)
C[C@@H]1CCCCO[C@@H](CN(C)Cc2ccc(Cl)c(Cl)c2)[C@@H](C)CN([C@H](C)CO)C(=O)c2cc(NC(=O)CCCCCC(=O)Nc3ccccc3N)ccc2O1	none (no result: T cruzi growth-1)
CC(C)CC#Cc1ccc2c(c1)O[C@H](CN(C)Cc1ccccn1)[C@@H](C)CN([C@@H](C)CO)S2(=O)=O	T cruzi growth-1 132 | T cruzi growth-2 97 | T cruzi growth-3 114 | 3T3 cytotox inactive | NIH3T3 tox 2 105
CCC(=O)N(C)C[C@@H]1Oc2cc(C#CCC(C)C)ccc2S(=O)(=O)N([C@H](C)CO)C[C@H]1C	none
Cc1ccc(S(=O)(=O)N(C)C[C@H]2Oc3c(NC(=O)CCCCCC(=O)Nc4ccccc4N)cccc3C(=O)N([C@H](C)CO)C[C@@H]2C)cc1	none (no result: T cruzi growth-1, IDH1 mut inh)
CC(=O)c1ccc(NC(=O)CNS(=O)(=O)c2ccc(C(C)(C)C)cc2)cc1	none (no result: GASC1 inh, T cruzi growth-1, Pf Dd2 inh)
CCCN(C)C[C@@H]1OCCCC[C@@H](C)Oc2ccc(NS(=O)(=O)c3ccc(C)cc3)cc2C(=O)N([C@@H](C)CO)C[C@@H]1C	none
O=C(C[C@@H]1CC[C@H]2[C@@H](COC[C@H](O)CN2S(=O)(=O)c2cccc(Cl)c2)O1)Nc1ccc(-c2ccccc2)cc1	T cruzi growth-1 inconclusive (no result: IDH1 mut inh) | T cruzi growth-2 110.0 | T cruzi growth-3 inactive | 3T3 cytotox inactive | NIH3T3 tox 2 105.3
